Experimental findings from ChEMBL document CHEMBL3856227, “Identification of the first small-molecule inhibitor of the REV7 DNA repair protein interaction” (Bioorg Med Chem, 2016) are described below.

Test [1] is filed under the species Homo sapiens. In words: Inhibition of C-terminal TAMRA-labeled REV3L (1875 to 1895 residues) binding to 5'-MBP-His8/3'-FLAG-tagged REV7 R124A mutant (unknown origin) expressed in Escherichia coli BL21(DE3) at 3 to 300 uM after 4 hrs by fluorescence polarization assay. In a few lines: (§1)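 Compounds serially diluted from 10 mM DMSO stock. 4 h incubation, triplicate. Read at ex 555/em 632 nm, reported in mP. Controls: DMSO, and unlabeled REV3L peptides. Compound autofluorescence checked.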
Background: Polarisation of emitted light reports the rotation of a fluorescent probe.

For test [2], the species on record is Homo sapiens. In words: Inhibition of C-terminal biotin-tagged REV3L (1875 to 1895 residues) binding to REV3L (1846 to 1898 residues)/His-tagged REV7 R124A mutant complex (unknown origin) expressed in Escherichia coli BL21(DE3) […] by alphascreen assay.
The species entered for test [3] is Homo sapiens. In words: Destabilization of biotin-Avi-tagged REV3L (1846 to 1898 residues)/His-tagged REV7 R124A mutant complex (unknown origin) expressed in Escherichia coli BL21(DE3) incubated for 4 hrs by SYPRO orange dye based RT-PCR analysis. The procedure, abridged: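 His-REV7(R124A)/REV3L complex at 5 µM in 25 mM HEPES, 100 mM NaCl, pH 7.3 with SYPRO orange 1:2000. Compound at 500 µM final (10 mM DMSO stock) or DMSO, duplicate, 4 h at room temperature. Ramp 25 to 95 °C at 1 °C/min, ex 492/em 610 nm. Tm taken as inflection point of Boltzmann sigmoid fit.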

The species named for test [4] is Homo sapiens. In words: Binding affinity to biotin-Avi-tagged REV3L (1846 to 1898 residues)/His-tagged REV7 R124A mutant complex (unknown origin) expressed in Escherichia coli BL21(DE3) at 50 uM incubated for 20 hrs by pulldown assay. The procedure, abridged: (§2)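 Complex at 1 µM (biotin-AviTag-REV3L(1846–1898) co-expressed with His-REV7(R124A), Ni-purified) with 0.5% DMSO, compound (50 µM) or REV3L(1875–1895) peptide (5 µM) in 50 mM HEPES pH 7.4, 150 mM NaCl, 0.1% Tween 20. Shaken at 1500 rpm, 4 °C, 20 h. Streptavidin agarose then added for 4 h. Beads washed, heat-eluted, run on SDS gel, stained. Duplicates.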

The species entered for test [5] is Homo sapiens. Nature of the test: Binding affinity to biotin-Avi-tagged REV3L (1846 to 1898 residues)/His-tagged REV7 R124A mutant complex (unknown origin) expressed in Escherichia coli BL21(DE3) at 5 uM incubated for 20 hrs by pulldown assay. In a few lines:
as §2

Test [6] has as its system HeLa. Nature of the test: Cytotoxicity in human HeLa cells assessed as decrease in cell viability at 75 uM after 3 days by alamar blue assay. It counts as functional, cell-based. In a few lines: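 HeLa cells at 1000/well, attached overnight, then given compound or DMSO in fresh medium, triplicate, for 3 days. alamarBlue added for 3 h, fluorescence read at ex 510/em 590 nm. Viability normalized to DMSO-treated cells.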
On the technique in general: The colour change of resazurin is a common sign of viable cells or microbes.

Test [7] is described as follows: Inhibition of C-terminal TAMRA-labeled REV3L (1875 to 1895 residues) binding to 5'-MBP-His8/3'-FLAG-tagged REV7 R124A mutant (unknown origin) expressed in Escherichia coli BL21(DE3) after 4 hrs by fluorescence polarization assay. Set-up: species or system Homo sapiens. The procedure, abridged: as §1
In test [8] the test system is Mitotic spindle assembly checkpoint protein MAD2B (Homo sapiens), Q9UI95 [R124A]. In words: Binding affinity to 5'-MBP-His8/3'-FLAG-tagged REV7 R124A mutant (unknown origin) expressed in Escherichia coli BL21(DE3) at 200 uM by 1H waterLOGSY NMR method.
The subject of test [9] is HeLa. In words: Potentiation of cisplatin-induced anticlonogenic activity in human HeLa cells at 75 uM after 24 hrs by crystal violet staining based assay. It is filed as functional, cell-based. The procedure, abridged:
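HeLa cells at 450/well in 6-well plates, attached overnight. Cisplatin added at indicated concentrations; 24 h later, compound at 75 µM final or DMSO added for another 24 h. Medium then replaced and culture continued 6 days. Fixed in 3.7% formaldehyde, stained with 0.5% crystal violet, colonies over ~40 cells counted. Triplicate. Survival normalized to cisplatin-vehicle (0.9% NaCl) wells.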

Another test deals with COS-7. In words: Inhibition of REV7/REV3L protein interaction in African green monkey COS7 cells expressing ICL assessed as inhibition of ICL repair activity at 75 uM after 13 hrs by luciferase reporter gene assay. As to conditions: Chlorocebus aethiops. It is filed as cell-based. In a few lines:
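COS7 cells at 80,000/well. Medium replaced after 5 h, then transfected with pGL-ICL (10 ng) or pGL4.50 (2.5 ng) plus pRL-TK, FuGENE 6. Cells trypsinized 5 h later and replated in quadruplicate with compound or DMSO. Dual firefly/Renilla luciferase read after 13 h. ICL plasmid signal normalized to non-ICL plasmid. Two-tailed unpaired t-test.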
(In general: Reporter assays use an easily measured gene product as a stand-in for the process of interest.)

pIC50: −log10 of the molar value. Activity calls are given as the source filed them. The calls are words filed in the database; no cut-off is given here.

Chain of Mitotic spindle assembly checkpoint protein MAD2B (Homo sapiens), Q9UI95 [R124A] (Q9UI95 whole entry R124A): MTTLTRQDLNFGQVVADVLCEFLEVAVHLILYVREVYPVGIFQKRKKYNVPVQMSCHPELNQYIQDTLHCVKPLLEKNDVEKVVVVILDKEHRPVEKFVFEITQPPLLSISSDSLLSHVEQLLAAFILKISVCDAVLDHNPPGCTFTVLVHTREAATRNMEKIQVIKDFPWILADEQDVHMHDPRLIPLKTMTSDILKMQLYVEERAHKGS

Turning to `CC(=O)N1CCC(Cn2cnc3scc(-c4ccc(C(=O)N5CCOCC5)o4)c3c2=O)CC1`, the inhibition result in the test filed under Homo sapiens [1] is “Active”.

Regarding `CC(=O)N1CCC(Cn2cnc3scc(-c4ccco4)c3c2=O)CC1`, in the test filed under Homo sapiens [2], the inhibition result is “Active”. Besides, the outcome in the test listed under Homo sapiens [3] and in the test filed under Homo sapiens [4] was Active.

As for `CC[C@H](C)[C@H](NC(=O)[C@H](CCC(=O)O)NC(=O)[C@H](CCC(=O)O)NC(=O)[C@H](CCCNC(=N)N)NC(=O)[C@H](CO)NC(=O)[C@@H]1CCCN1C(=O)[C@@H]1CCCN1C(=O)[C@H](CO)NC(=O)[C@H](CCSC)NC(=O)[C@H](CC(C)C)NC(=O)[C@@H]1CCCN1C(=O)[C@H](CCCCN)NC(=O)[C@H](CC(C)C)NC(=O)[C@@H](NC(=O)[C@H](CC(N)=O)NC(=O)[C@H](C)N)[C@@H](C)CC)C(=O)N[C@@H](CCSC)C(=O)N[C@@H](C)C(=O)N[C@H](C(=O)N[C@@H](CC(C)C)C(=O)N[C@@H](CC(C)C)C(=O)O)[C@@H](C)O`, the result in the test filed under Homo sapiens [5] was Active.

The pIC50 is −log10 of the IC50, conventionally taken in molar units. As for `CC(=O)N1CCC(Cn2cnc3scc(-c4ccc(C)o4)c3c2=O)CC1`, the result (in the test on HeLa [6]; in [8]; in the test on HeLa [9]) was Active. In test [7], this compound had a negative logarithm of the IC50 (pIC50) of 4.11. Moreover, in the test with COS-7, the inhibition result was “Active”.
